Rows were chosen to be rich in hits. Some 2.9% of all compounds tested hit in one or more screens of this group.
CHO parental Ca: counter-screen: ATP calcium response change in parental CHO cells | parental CHO-K1, ATP-induced calcium, Fluo-8 fluorescence | inhibition, % at 5.6 µM | hit rate 0.63% among 330,000;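 active = inhibition above that plate's mean sample inhibition plus 3 SD, cut at about 26% in these data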;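 note: 0% = ATP-challenged DMSO wells and 100% = DMSO wells without ATP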
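Test system: parental CHO cells; detection: calcium-sensitive Fluo-8 fluorescence; evaluation: percent inhibition of calcium signal; also added: ATP as calcium-mobilizing challenge; repeats: one well per compound; control set: ATP-challenged DMSO wells low, unchallenged DMSO wells high; compound: single nominal dose of 5.6 µM per compound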
M1 PAM parental: counter-screen for M1 PAMs: effect in parental CHO-K1 cells; hit rate 0.02% among 360,000; activation, % at 3 µM; AID 602247; ATP EC20, Fluo-8 calcium fluorescence; 0% at ATP EC20, 100% at ATP max;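 active = activation above the run cutoff, the mean activation of all test compounds plus 3 SD, cut at about 40% in these data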;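 note: peak over basal fluorescence ratio in a 140 s read after ATP addition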
CHO-K1 Ca ag: counter-screen for M1 agonists: effect in parental CHO-K1 cells; Fluo-8 calcium fluorescence; scaled to maximal ATP response, vehicle zero; activation, % at 3 µM; hit rate 0.48% among 360,000; in the data active = activation above about 15%;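 note: untransfected CHO-K1 host cells lacking M1 receptor as counterscreen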
CHO-K1 Ca antag: counter-screen for M1 antagonists: effect in parental CHO-K1 cells; ATP-induced calcium, Fluo-8 fluorescence; inhibition, % at 3 µM; hit rate 0.6% among 360,000;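 active = inhibition above a per-plate cutoff, the plate's mean sample inhibition plus 3 SD, cut at about 24% in these data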;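 note: 0% = DMSO plus EC80 ATP and 100% = DMSO alone without ATP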
OX1R antag-1: human HCRTR1 antagonism. O43613. CHO/OX1R cells, Fluo-8 calcium fluorescence, orexin A. inhibition, % at 5 µM. hit rate 0.43% among 330,000. AID 434989;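 active = inhibition above its plate's threshold, mean inhibition of all tested compounds on the plate plus 3 SD, cut at about 37% in these data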;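 note: 0% = orexin A challenge wells and 100% = SB-334867-A antagonist wells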
Target sequence (O43613 whole entry, looked up): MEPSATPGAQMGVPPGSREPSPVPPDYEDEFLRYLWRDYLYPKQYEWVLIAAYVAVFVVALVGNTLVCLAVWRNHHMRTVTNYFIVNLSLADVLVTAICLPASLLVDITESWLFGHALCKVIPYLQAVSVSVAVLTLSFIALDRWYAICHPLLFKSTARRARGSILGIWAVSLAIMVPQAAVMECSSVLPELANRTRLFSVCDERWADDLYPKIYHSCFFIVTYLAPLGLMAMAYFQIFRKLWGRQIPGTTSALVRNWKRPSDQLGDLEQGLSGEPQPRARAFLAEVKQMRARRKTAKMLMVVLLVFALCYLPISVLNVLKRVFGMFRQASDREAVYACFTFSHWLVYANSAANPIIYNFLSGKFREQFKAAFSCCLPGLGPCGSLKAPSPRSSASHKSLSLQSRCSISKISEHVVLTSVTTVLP
OX1R antag-2: OX1R (human) antagonism; inhibition, % at 6.6 µM; hit rate 1.8% among 330,000; O43613; OX1R-expressing cells, FRET antagonist read-out; AID 485270; in the data active = inhibition mostly above about 38%, no sharp cut-off; inactive = mostly below about 40%;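 note: 0% = agonist challenge alone and 100% = reference antagonist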
* hit, by the source's call; . = no result shown.

SMILES	CHO parental Ca	M1 PAM parental	CHO-K1 Ca ag	CHO-K1 Ca antag	OX1R antag-1	OX1R antag-2
O=C(CCNS(=O)(=O)c1cccc2nsnc12)NCc1ccccc1	-0.7	-4.0	1.5	-18.2	-16.5	76.6*
CCS(=O)(=O)N1Cc2ccccc2CC1C(=O)Nc1nc(C)cs1 (centres undefined)	-19.4	-10.6	-0.5	31.8*	-6.7	13.6
ClN=C1C=CC=CC1=NCl	.	-9.4	-0.4	34.5*	.	.
COc1ccc(C(=O)Oc2ccc[nH]c2=O)cc1	4.8	2.3	-0.3	17.2	-12.1	11.1
COCCCNC(=O)Cc1coc2ccc3ccccc3c12	-13.0	8.8	0.6	-10.1	-22.2	3.8
CC(SCC(=O)Nc1ccccc1Br)c1nc2ccccc2c(=O)[nH]1 (centres undefined)	-17.0	-2.3	-0.1	-13.1	-34.8	10.2
COC(=O)Nc1ccc2c(c1)N(C(=O)CCCl)c1ccccc1S2	.	8.0	2.0	-11.9	.	.
O=C(c1ccc(Cl)c(S(=O)(=O)NCc2ccco2)c1)N1CCN(c2ccccc2F)CC1	-14.8	13.7	4.7	4.9	-15.6	26.3
CSc1cccc(NC(=O)CCCn2c(=O)c3cccn3c3cccnc32)c1	-10.2	4.7	3.8	11.6	0.8	73.7*
CCOC(=O)c1c(NC(=O)CSc2nnc(-c3c[nH]c4ccccc34)n2CCOC)sc2c1CCCC2	2.5	10.1	-0.3	2.1	12.2	40.7*
O=C(Nc1ccc(Cc2ccncc2)cc1)c1ccc(Cl)c([N+](=O)[O-])c1	82.9*	-0.1	12.3	5.5	76.8*	128.0*
O=C1c2cc(S(=O)(=O)NCCCO)ccc2-c2ccc(S(=O)(=O)NCCCO)cc21	3.5	14.8	0.5	-3.6	0.6	53.6*
COC(=O)c1nc2nc(C)cc(C(F)(F)F)n2n1	0.6	15.6	-0.1	-3.6	-6.5	12.9
COCCNc1nc(NCc2cccs2)nc2ccsc12	.	-18.4	85.0*	64.1*	.	.
C=CCSc1nnc(-c2cc3c(-c4ccccc4)nn(C)c3s2)n1C	-29.4	10.8	0.9	-9.9	-4.0	74.9*
O=C(CN1CCOCC1)NNc1c2ccccc2nc2ccccc12	1.2	-3.1	0.6	-5.8	-24.4	11.1
CC(C)N1CCN(Cc2cn[nH]c2C2CCCCC2)CC1CCO (centres undefined)	-10.7	-13.1	-0.1	-1.1	-21.5	11.7
CCn1c(SCC(=O)Nc2ccccc2)nc2nc3c(cc2c1=O)COC(C)(C)C3	-15.3	.	.	.	-28.9	3.2
Cn1ncc(Br)c1C(=O)N1CCCCCC1	3.9	13.9	0.9	-0.4	11.2	2.2
C=CCn1c(O)c(C=Nc2ccccc2)sc1=S	-10.7	-12.2	-0.8	28.9*	-27.1	20.9
COC(=O)c1cc(C(=O)Nc2ccc(C)cn2)cc([N+](=O)[O-])c1	-23.5	18.1	0.1	-16.2	-25.8	50.5*
C=C(CCO)C1=CCN(S(=O)C(C)(C)C)[C@@H]1CCO (some centres undefined)	.	24.6	0.8	-10.4	.	.
CCCCNC(=S)Nc1ccc([N+](=O)[O-])cc1	22.9	-16.1	13.4	34.4*	17.8	37.5
COc1cc2ccccc2cc1C(=O)OCc1nc2ccsc2c(=O)[nH]1	-21.7	3.1	0.1	0.3	-7.3	34.9*
Cc1nn(C)cc1S(=O)(=O)Nc1ccc(F)c(F)c1	-7.9	26.1	1.6	-8.3	-13.5	22.6
SMILES	CHO parental Ca	M1 PAM parental	CHO-K1 Ca ag	CHO-K1 Ca antag	OX1R antag-1	OX1R antag-2
COc1ccccc1N(CC(=O)N/N=C/c1c(O)ccc2ccccc12)S(C)(=O)=O	-10.6	10.0	6.7	-2.4	-11.2	68.8*
O=C1COc2ccc(C(=O)COC(=O)CCCOc3ccccc3)cc2N1	.	7.5	0.9	-13.0	.	.
O=C(NCC1COc2ccccc2O1)c1ccc(Cl)c(S(=O)(=O)N2CCCC2)c1 (centres undefined)	-14.1	-17.5	10.5	-5.9	30.6	34.5*
CCOCCCNc1nc2c(c(=O)[nH]c(=O)n2C)n1CCCc1ccccc1	-10.0	-8.0	-0.4	25.6*	-20.0	5.8
CC(C)(C)NC(=O)c1ccc(COc2ccc(Cl)cc2Cl)o1	9.0	2.3	4.5	-6.9	-13.7	-4.4
CC1(C)C(=O)Nc2ccccc2N1C(=O)COC(=O)CNS(=O)(=O)c1ccc(Br)cc1Cl	.	13.7	2.2	-13.0	.	.
CC1=Nc2ccccc2/C1=C/c1nc(-c2ccc(C)s2)oc1O	43.4*	10.7	4.9	-2.2	67.8*	15.8
CCOC(=O)c1c(NC(=O)CSc2nnc(C)s2)sc2c1CCCCC2	52.1*	20.7	1.0	-10.1	53.7*	15.1
COC(=O)C1=C(C)NC(=O)NC1c1ccc([N+](=O)[O-])o1 (centres undefined)	-12.7	10.5	0.3	5.2	-15.7	76.6*
Cc1ccc(C)n1-n1c(C)nc2sc(-c3ccccc3)cc2c1=O	38.5*	-7.6	1.7	6.7	27.3	57.2
COCC1CCN(C(=O)c2cc(COc3ccccc3SC)on2)C1 (centres undefined)	-17.6	14.3	0.6	0.6	-27.4	19.6
COc1ccc(CN2C(=O)c3ccccc3C2C(=O)NC2CCCCCC2)c(OC)c1 (centres undefined)	.	21.0	0.8	-10.4	.	.
O=S(=O)(NC1CCCCC1)c1cccc(-c2nnc(-c3ccccc3)o2)c1	-29.1	7.1	2.5	-8.6	-22.7	13.8
COc1cccc(S(=O)(=O)NCc2ccc(C(=O)Nc3ccc(Cl)c(Cl)c3)cc2)c1	42.5*	-7.5	1.1	10.9	34.7	46.5
CCCCn1c(N)c(N(CCOC)C(=O)CSc2nnc(-c3ccncc3)n2CCC)c(=O)[nH]c1=O	-13.3	6.5	1.7	-2.5	-0.9	4.4
COc1cccc(N(CC(=O)N2CCCCCC2)S(C)(=O)=O)c1	-4.6	13.4	1.0	-3.6	-9.5	11.4
Oc1ccc2ccccc2c1C=NCc1ccccc1	-6.5	20.8	0.7	-17.1	-17.8	52.3*
C=CCn1c(SCc2ccc(C(=O)O)cc2)nc2sc(C)c(C)c2c1=O	-20.5	33.7	0.3	-19.3	-13.4	14.8
O=C(NCc1cccc(Br)c1)c1cc(-c2ccccc2)nn1CC1CC(c2cccc([N+](=O)[O-])c2)=NO1 (centres undefined)	-7.1	19.9	1.2	-10.2	-6.0	22.9
CC1([N+](=O)[O-])COC(c2cccc3ccccc23)OC1 (centres undefined)	.	-14.8	-0.2	26.1*	.	.
COc1ccc(/C=N/Nc2nnc(C)n2N)cc1OC	-3.3	20.9	1.1	-11.3	10.5	60.4
CN(CC(=O)Nc1ccc(F)cc1[N+](=O)[O-])C1CCS(=O)(=O)C1 (centres undefined)	-2.4	6.3	1.0	-15.5	16.4	34.2*
COc1ccc(C(=O)N2CCN(c3ccc(NC(=O)Cc4ccccc4)cc3)CC2)cc1	8.5	-9.7	1.1	1.4	-3.6	29.4

Assay outcomes (PubChem BioAssay)
